# Bioassay records as filed in PubChem BioAssay.
# This is a sample that favours compounds with a hit; in the whole collection about 3.7% have one here.
# hERG rescue: shields human hERG channel from block by proarrhythmic agents; CHO-hERG, FluxOR thallium flux, dofetilide IC70 present; Q12809; activation (rescue from dofetilide block), less the hit threshold, % at 10 µM; 310,000 tested, 0.51% active;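 active = activation above the mean of controls blocked by dofetilide plus 5 SD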;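 also: thallium influx through hERG after potassium depolarization seen as dye fluorescence rise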
# Kir21 inh: Kir2.1 (mouse) channel inhibition. P35561. HEK293-Kir2.1, FluxOR thallium flux fluorescence; stronger effect = lower value. B-score at 10 µM. 310,000 tested, 0.85% active;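 active = fluorescence ratio B-score at or below minus 3 SD of library scores, with starting-brightness B-score within 2 SD, cut at about -4.2 in these data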;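 also: channel flux triggered by added potassium and thallium sulfate stimulus; B-score of peak minus minimum fluorescence over baseline after thallium stimulus; more negative B-score means stronger Kir2.1 block with less thallium influx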
# KCNK3 block: human KCNK3 channel inhibition, primary screen; AID 602410; B-score at 10 µM; CHO-KCNK3 thallium flux, FluxOR fluorescence; stronger effect = lower value; O14649; 340,000 tested, 0.84% active;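 active = B-score under library mean minus 4 SD, starting fluorescence ratio at most library mean plus 5 SD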;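 also: more negative B-score means stronger inhibition of thallium flux through KCNK3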
# KCNQ1 pot: potentiates or activates the human KCNQ1 potassium channel | 310,000 tested, 0.35% active | CHO-K1 KCNQ1, thallium flux FluxOR fluorescence; stronger effect = higher value | B-score at 10 µM | P51787 | AID 2648;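 active = fluorescence ratio B-score, a plate-corrected score, at least three library SD, with initial intensity B-score within 5 SD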
#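 Schedule – 37 °C overnight plating, 90-min dark dye load, 20-min compound pretreatment · System – stable KCNQ1 CHO-K1 line · Probe or stimulus – thallium- and potassium-containing depolarizing buffer · Measured by – kinetic FluxOR fluorescence, 10 s baseline plus 110 s post-stimulus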
# KCNQ1 block: blocks the human KCNQ1 potassium channel | CHO-K1 KCNQ1, FluxOR thallium flux fluorescence; stronger effect = higher value | B-score at 10 µM | 310,000 tested, 1.3% active;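 active = compounds whose thallium flux B-score, printed positive for inhibition, exceeds three library SD while starting fluorescence stays within three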;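 also: channel opened by potassium depolarization with thallium stimulus after 20 min compound exposure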
# KCNK9 inh: blocks the human KCNK9 two-pore domain potassium channel | HEK293 KCNK9, FluxOR thallium flux fluorescence; stronger effect = lower value | B-score at 10 µM | 310,000 tested, 1.2% active | AID 488922;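 active = ratio B-score over 3 SD below the library mean, with starting fluorescence within 5 SD of its mean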;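 also: negative B-score means less thallium flux so channel inhibition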
# Starred values were filed as active, the others as inactive; i = inactive; . = no result given.
SMILES,hERG rescue,Kir21 inh,KCNK3 block,KCNQ1 pot,KCNQ1 block,KCNK9 inh
COc1ccc(-c2nc3ccccc3nc2-c2ccccc2)cc1,-5.2,1.69,i,i,i,i
O=C1CC(c2ccccc2)(c2ccccc2)c2ccccc21,.,.,i,.,.,.
COc1ccc(S(=O)(=O)N2CCOCC2)cc1NC(=O)CN1CCCc2ccccc21,.,.,i,.,.,.
CC(=O)c1c(OC(=O)c2ccc(C)cc2)c2ccccc2n1C,-2.3,-0.41,i,i,i,-7.24*
CSc1ccc(C(=O)C2CCCN(Cc3ccc(N4CCNC4=O)cc3)C2)cc1 (configuration not stated),-6.5,-1.76,i,i,i,i
CC(=O)n1cc(C(C[N+](=O)[O-])SCCN)c2ccccc21 (configuration not stated),-12.7,-13.4*,i,i,i,i
Cc1ccc(S(=O)(=O)N2CCCC2C(=O)NCc2ccc3c(c2)OCO3)cc1 (configuration not stated),9.9*,0.12,i,i,i,i
CC(C)(C)c1ccc(NC(=S)NCc2cccs2)cc1,-6.3,-1.22,i,i,i,i
Cc1ccc(-c2cc(C(F)F)n3ncc(C(=O)Nc4cn(C)nc4C)c3n2)cc1,-21.9,1.46,i,i,i,i
CNC(=O)c1nnsc1S(=O)c1ccc(Cl)cc1 (configuration not stated),-20.6,-7.62*,i,13*,i,i
O=C1c2ccccc2C(Nc2ccc(F)c(Cl)c2)N1c1ccccn1 (configuration not stated),-7.5,0.58,i,i,i,i
COc1ccc(NC(C)=O)cc1NC(=O)C1CCN(C(=O)Nc2ccccc2)CC1,-17.4,0.22,i,i,i,i
COc1cc(/C=C2/C(=O)NN(c3cccc(F)c3)C2=O)ccc1OC(=O)c1ccco1,-10.2,-9.79*,i,i,i,i
COc1ccc(/C=C2\C(=O)c3ccccc3OC2c2ccccc2)cc1 (configuration not stated),-6.0,0.33,i,i,i,-6.7*
O=S(=O)(c1cnc(Cl)c(Cl)c1)N1CCCc2ccccc21,-6.1,-4.57*,i,i,i,i
CCOC(=O)C(=O)Nc1nc(-c2ccccc2)c(-c2ccccc2)o1,-5.4,-0.25,i,i,i,i
COc1ccc(-c2cn3cccnc3n2)cc1NC(=O)C(C)Oc1ccccc1 (configuration not stated),-13.0,-0.86,i,i,i,i
Cc1cccc(C)c1NC(=S)NC(=O)c1ccc(Br)o1,25.3*,1.68,i,27*,i,i
COC(=O)CSc1nc2c(c(-c3ccco3)c1C#N)CCCC2,-7.6,-0.62,i,i,i,i
OC(COC(c1ccccc1)c1ccccc1)CN1CCc2ccccc2C1 (configuration not stated),-6.6,-3.67,i,i,i,i
COc1ccc(OC)c(Nc2ncnc3sccc23)c1,-3.8,-0.57,i,i,i,i
CSC(SC)=C(C#N)C(=O)c1ccccc1,-28.9,-4.39*,i,i,11*,i
COC(c1ccccc1)c1c(-c2ccccc2)nn(C)c1Cl (configuration not stated),-12.9,-4.84*,i,i,i,i
COc1ccc(C2(CNC(=O)c3ccccc3)CCCC2)cc1OC,0.0,-0.63,i,i,i,i
Cc1ccc(C(C[N+](=O)[O-])n2nc(C)cc2C)cc1 (configuration not stated),-7.5,-8.03*,i,i,i,i
SMILES,hERG rescue,Kir21 inh,KCNK3 block,KCNQ1 pot,KCNQ1 block,KCNK9 inh
CCCC(=O)NC1=C(Cl)C(=O)c2ccccc2C1=O,.,.,-9.26*,.,.,.
COc1ccccc1NC(C)C(=O)N/N=C/c1ccccc1OCc1cccc(Br)c1 (configuration not stated),-5.9,0.24,i,i,i,-7.3*
CC(c1ccccc1)n1c(-c2cccs2)nc2c(c(=O)c3ccccc3n2C)c1=O (configuration not stated),-4.8,-0.31,i,i,i,-8.09*
O=[N+]([O-])c1cc(Br)c(O)c(C=Nc2ccc(N3CCOCC3)cc2)c1,-13.8,1.81,i,i,11*,i
CCn1c(=O)c(C(=O)NCc2ccc(OC)cc2)c(O)c2ccccc21,-2.1,-1.11,i,i,i,i
Cc1ccc(C(=O)Cn2c(N3CCOCC3)nc3c2c(=O)n(C)c(=O)n3C)cc1,5.0*,1.74,i,i,i,i
Clc1ccc(-c2csc(Nc3ccccc3)[n+]2Cc2ccco2)c(Cl)c1,-19.6,-3.62,i,i,i,-7.3*
Clc1ccc(/C=C/c2nc3ccccc3[nH]2)cc1,-7.2,1.18,i,i,i,i
CC1=CC(C)(C)N(C(=O)CNC2CCCCC2)c2cc(C)ccc21,-13.1,-6.05*,i,i,i,i
Cc1ccccc1-c1nnc(SCC(=O)NC2CCS(=O)(=O)C2)n1C (configuration not stated),.,.,i,.,.,.
O=[N+]([O-])c1ccc(O)c2ncccc12,2.0,-0.09,i,i,i,i
CCOC(=O)C(=CNc1ccc(Oc2cccnc2)nc1)C(=O)OCC,4.6*,0.2,i,i,i,i
S=c1nc(C2CC2)[nH]c2ccccc12,20.1*,1.97,i,29*,i,i
O=C(NC(=S)NNC(=O)c1cccs1)c1ccccc1,-11.5,-0.3,i,i,6*,i
COc1ccc(S(=O)(=O)NCC(c2cccs2)N2CCc3ccccc3C2)cc1 (configuration not stated),-11.5,-1.4,i,i,i,i
Cc1ccc([N+](=O)[O-])cc1NC(=O)c1cccnc1,-2.3,0.33,i,i,i,i
Cc1ccc(N2CC(C(=O)Nc3ccc(N4CCOCC4)cc3)CC2=O)cc1C (configuration not stated),-9.2,-2.73,i,i,i,i
CCOc1ccc(NC(=O)C(=O)NCCN2CCN(C(=O)c3ccc(C)cc3)CC2)cc1,-10.9,-0.62,i,i,i,i
COc1cccc(C(=O)Nc2nc(-c3ccccc3)c(-c3ccccc3)o2)c1,-6.8,3.72,i,9*,i,i
